Legend:
Type in all cases: biochemical
[1] = target: T1, LRRK2 (Mus musculus, UniProt Q5S006); experiment: Radiometric assay of LRRK2-catalyzed LRRKtide phosphorylation; settings: for effect of nucleotide on kinase activity: LRRKtide phosphorylation, data not shown
[2] = target: T1, LRRK2; experiment: Radiometric TLC assay of LRRK2-catalyzed GTP hydrolysis; settings: for Ki: read-out: apparent dissociation constant Ki,app
Method in brief: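 LRRK2 purified from BAC-transgenic mouse brain (30 nM) starts GTP hydrolysis with GTP plus [α-33P]-GTP. Runs are in triplicate, 20 min at room temperature, stopped with 20 mM EDTA. [α-33P]-GDP is resolved on PEI-cellulose TLC (0.5 M KH2PO4, pH 3.4) and counted by scintillation. Initial velocities versus [GTP] are fitted to Michaelis–Menten.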

[3] = target: T1, LRRK2; experiment: TR-FRET assay of LRRK2-catalyzed PLK-peptide phosphorylation
Method in brief: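 Mouse-brain-derived LRRK2 (4 nM) phosphorylates PLK-peptide (RRRSLLE) with varied ATP. Runs are in duplicate, 4 h at room temperature, stopped with 10 mM EDTA, then 2 h with 2 nM Eu-anti-phospho-PLK before the TR-FRET read. For inhibitor studies, ATP is varied at 100 nM PLK-peptide with test compound 0–16.7 µM. Initial velocities are fitted by nonlinear least squares.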

[4] = 200 µM GTP, 0.5 mM ADP, 0.5 mM ATP or 1 µM PLK

T1 sequence (Q5S006 whole entry): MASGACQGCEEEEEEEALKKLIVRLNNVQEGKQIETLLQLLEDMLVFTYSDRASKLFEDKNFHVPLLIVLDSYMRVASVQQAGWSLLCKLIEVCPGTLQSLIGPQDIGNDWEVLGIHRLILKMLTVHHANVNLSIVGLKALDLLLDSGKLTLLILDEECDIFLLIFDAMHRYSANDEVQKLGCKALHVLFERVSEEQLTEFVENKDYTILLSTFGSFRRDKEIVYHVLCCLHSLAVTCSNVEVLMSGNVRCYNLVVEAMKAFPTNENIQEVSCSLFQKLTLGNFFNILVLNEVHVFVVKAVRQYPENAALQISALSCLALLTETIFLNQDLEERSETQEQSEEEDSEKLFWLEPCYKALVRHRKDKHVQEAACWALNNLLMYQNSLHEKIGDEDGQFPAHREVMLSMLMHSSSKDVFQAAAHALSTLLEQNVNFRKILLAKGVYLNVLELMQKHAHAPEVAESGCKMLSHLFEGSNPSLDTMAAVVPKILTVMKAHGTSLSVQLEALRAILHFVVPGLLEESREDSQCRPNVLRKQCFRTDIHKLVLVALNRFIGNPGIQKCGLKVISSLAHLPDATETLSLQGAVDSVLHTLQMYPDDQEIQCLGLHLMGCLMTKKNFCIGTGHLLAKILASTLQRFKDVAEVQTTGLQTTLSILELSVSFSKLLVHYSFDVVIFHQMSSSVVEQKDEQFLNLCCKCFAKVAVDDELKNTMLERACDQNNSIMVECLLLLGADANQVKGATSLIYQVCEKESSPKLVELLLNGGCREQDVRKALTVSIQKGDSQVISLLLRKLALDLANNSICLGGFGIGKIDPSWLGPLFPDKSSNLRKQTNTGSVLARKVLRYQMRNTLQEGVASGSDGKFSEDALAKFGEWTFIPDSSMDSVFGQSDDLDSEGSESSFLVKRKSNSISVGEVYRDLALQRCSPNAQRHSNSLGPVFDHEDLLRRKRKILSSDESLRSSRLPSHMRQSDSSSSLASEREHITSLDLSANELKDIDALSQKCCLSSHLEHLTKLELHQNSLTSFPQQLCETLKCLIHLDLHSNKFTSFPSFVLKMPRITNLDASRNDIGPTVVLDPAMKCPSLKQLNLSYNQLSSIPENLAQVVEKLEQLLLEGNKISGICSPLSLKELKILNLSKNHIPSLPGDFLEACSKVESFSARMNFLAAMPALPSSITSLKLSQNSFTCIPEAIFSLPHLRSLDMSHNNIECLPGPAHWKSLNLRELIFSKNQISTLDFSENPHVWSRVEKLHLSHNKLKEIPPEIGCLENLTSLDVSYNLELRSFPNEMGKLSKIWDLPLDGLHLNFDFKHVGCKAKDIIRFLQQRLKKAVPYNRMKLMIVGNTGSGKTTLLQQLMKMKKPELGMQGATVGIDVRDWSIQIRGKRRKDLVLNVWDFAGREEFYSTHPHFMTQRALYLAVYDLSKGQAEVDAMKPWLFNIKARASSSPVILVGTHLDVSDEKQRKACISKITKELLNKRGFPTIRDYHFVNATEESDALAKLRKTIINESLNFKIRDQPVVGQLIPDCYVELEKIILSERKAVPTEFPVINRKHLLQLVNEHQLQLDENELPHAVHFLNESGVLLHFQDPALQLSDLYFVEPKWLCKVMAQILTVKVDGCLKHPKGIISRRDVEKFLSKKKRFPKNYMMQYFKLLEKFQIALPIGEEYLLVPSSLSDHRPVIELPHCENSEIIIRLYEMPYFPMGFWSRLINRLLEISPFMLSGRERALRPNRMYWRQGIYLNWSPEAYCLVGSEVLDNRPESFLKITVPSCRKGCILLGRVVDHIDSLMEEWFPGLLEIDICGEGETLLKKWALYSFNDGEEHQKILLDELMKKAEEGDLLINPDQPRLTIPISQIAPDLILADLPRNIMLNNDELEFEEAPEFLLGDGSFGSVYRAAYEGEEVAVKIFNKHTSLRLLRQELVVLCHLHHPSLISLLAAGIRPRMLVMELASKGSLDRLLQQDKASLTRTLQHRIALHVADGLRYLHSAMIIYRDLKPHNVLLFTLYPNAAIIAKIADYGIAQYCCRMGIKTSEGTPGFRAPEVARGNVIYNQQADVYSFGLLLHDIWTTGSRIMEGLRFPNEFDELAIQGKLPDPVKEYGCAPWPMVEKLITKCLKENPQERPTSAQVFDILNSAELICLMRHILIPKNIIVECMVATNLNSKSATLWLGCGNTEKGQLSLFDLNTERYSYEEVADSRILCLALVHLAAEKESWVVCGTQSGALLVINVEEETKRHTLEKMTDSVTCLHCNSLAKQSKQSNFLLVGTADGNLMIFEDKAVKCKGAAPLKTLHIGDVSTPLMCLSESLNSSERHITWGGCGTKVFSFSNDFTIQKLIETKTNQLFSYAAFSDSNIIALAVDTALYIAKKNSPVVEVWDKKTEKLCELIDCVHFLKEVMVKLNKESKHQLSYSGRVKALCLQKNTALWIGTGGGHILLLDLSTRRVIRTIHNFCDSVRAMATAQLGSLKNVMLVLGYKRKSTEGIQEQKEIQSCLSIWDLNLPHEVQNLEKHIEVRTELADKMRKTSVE

## Nc1nc2c(ncn2[C@@H]2O[C@H](COP(=O)(O)O)[C@@H](O)[C@H]2O)c(=O)[nH]1 [GMP]
[1]
  effect of nucleotide on kinase activity: no significant activation or inhibition of kinase activity was detected
[2]; 200 µM GTP
  Ki: 2900 ± 300 µM

## Nc1ncnc2c1ncn2[C@@H]1O[C@H](COP(=O)(O)O)[C@@H](O)[C@H]1O [AMP]
[3]; read-out: Ki,e, PLK-peptide as phosphoryl acceptor
  Ki: 2500 nM
[1]
  difference of Ki,e between PLK-peptide and LRRKtide reactions: 5 fold
[1]; read-out: Ki,e, LRRKtide as phosphoryl acceptor
  Ki: 12 µM

## Nc1nc2c(ncn2[C@@H]2O[C@H](COP(=O)(O)OP(=O)(O)O)[C@@H](O)[C@H]2O)c(=O)[nH]1 [GDP]
[1]
  effect of nucleotide on kinase activity: no significant activation or inhibition of kinase activity was detected
[2]; 200 µM GTP
  Ki: 97 ± 16 µM

## CN[C@@H]1C[C@H]2O[C@@](C)([C@@H]1OC)n1c3ccccc3c3c4c(c5c6ccccc6n2c5c31)C(=O)NC4 [staurosporine]
[3]; kinase assay not specified, data not shown
  inhibition of LRRK2 kinase activity: inhibits LRRK2 kinase activity
[2]; data not shown
  inhibition of GTPase activity: does not inhibit GTPase activity at all

## Nc1ncnc2c1ncn2[C@@H]1O[C@H](COP(=O)(O)OP(=O)(O)O)[C@@H](O)[C@H]1O [ADP]
[2]
  difference in dissociation constants, GTPase vs kinase reaction: 30 fold
[2]; [4]
  inhibition of GTPase activity: Inhibition of GTPase activity was detected
[2]; 200 µM GTP
  Ki: 600 ± 100 µM

## Nc1ncnc2c1ncn2[C@@H]1O[C@H](COP(=O)(O)OP(=O)(O)OP(=O)(O)O)[C@@H](O)[C@H]1O [ATP]
[3]; ATP with PLK-peptide as phosphoryl acceptor, global fit
  KA (KATP): 13 ± 2.9 µM
[1]; ATP with LRRKtide as phosphoryl acceptor, global fit
  KA (KATP): 67 ± 6.4 µM
[2]; [4]
  inhibition of GTPase activity: Inhibition of GTPase activity was detected

## Nc1nc2c(ncn2[C@@H]2O[C@H](COP(=O)(O)OP(=O)(O)OP(=O)(O)O)[C@@H](O)[C@H]2O)c(=O)[nH]1 [GTP]
[1]
  effect of nucleotide on kinase activity: no significant activation or inhibition of kinase activity was detected
[2]; 1 mM GTP, pH 7.4, D2O molar fraction 0.86, four experiments
  solvent isotope effect ^Dkcat: 0.97 ± 0.04
[2]; GTP hydrolysis
  kcat: 0.23 ± 0.02 s⁻¹
[2]; read-out: Km (KGTP), GTP hydrolysis
  Km: 210 ± 29 µM
